Test [1] addresses T1, Peptidyl-prolyl cis-trans isomerase FKBP5 (Homo sapiens, UniProt Q13451).
T1 sequence (Q13451 whole entry): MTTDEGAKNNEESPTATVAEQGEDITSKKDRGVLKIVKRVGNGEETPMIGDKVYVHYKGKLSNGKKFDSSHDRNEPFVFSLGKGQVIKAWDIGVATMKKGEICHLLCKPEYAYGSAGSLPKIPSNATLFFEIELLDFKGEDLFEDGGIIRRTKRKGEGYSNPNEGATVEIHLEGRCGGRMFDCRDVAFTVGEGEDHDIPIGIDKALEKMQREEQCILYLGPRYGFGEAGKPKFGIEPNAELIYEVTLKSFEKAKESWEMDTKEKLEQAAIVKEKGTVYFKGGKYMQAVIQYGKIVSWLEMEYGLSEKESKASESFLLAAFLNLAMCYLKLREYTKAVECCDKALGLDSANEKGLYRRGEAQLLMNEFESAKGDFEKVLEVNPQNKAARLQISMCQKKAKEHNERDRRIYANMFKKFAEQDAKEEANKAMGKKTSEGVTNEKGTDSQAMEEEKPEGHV
Nature of the test: Displacement of fluorescent tracer 5-(3-(4-((1S,5S,6S)-10-(3,5-dichlorophenylsulfonyl)-2-oxo-3-(pyridin-3-ylmethyl)-3,10-diazabicyclo[4.3.1]decan-5-yl)-1H-1,2,3-triazol-1-yl)propylcarbamoyl)-2-(6-(dimethylamino)-3-(dimethyliminio)-3H-xanthen-9-yl)benzoate from recombinant full length C-terminal FLAG-tagged FKBP51 (unknown origin) expressed in Escherichia coli BL21 (DE3) cells incubated for 30 mins by fluorescence polarisation competition binding assay. A general note: Fluorescence polarisation rises when a labelled molecule tumbles more slowly, as on binding a larger partner.

Test [2] has as its target T2, Peptidyl-prolyl cis-trans isomerase FKBP4 (Homo sapiens, UniProt Q02790).
T2 sequence (Q02790 whole entry): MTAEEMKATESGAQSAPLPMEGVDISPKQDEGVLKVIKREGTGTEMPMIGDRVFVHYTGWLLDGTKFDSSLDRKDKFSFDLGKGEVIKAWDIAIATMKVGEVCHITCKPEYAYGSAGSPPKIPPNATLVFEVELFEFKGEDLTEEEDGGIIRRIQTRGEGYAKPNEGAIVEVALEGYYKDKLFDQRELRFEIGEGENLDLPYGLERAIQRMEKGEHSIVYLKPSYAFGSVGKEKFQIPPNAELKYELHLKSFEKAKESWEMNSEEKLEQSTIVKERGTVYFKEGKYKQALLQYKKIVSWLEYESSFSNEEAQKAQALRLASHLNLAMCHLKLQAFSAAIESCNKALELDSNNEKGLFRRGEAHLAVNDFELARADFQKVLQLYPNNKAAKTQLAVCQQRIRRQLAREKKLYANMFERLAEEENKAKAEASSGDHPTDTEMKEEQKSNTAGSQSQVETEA
Nature of the test: Displacement of fluorescent tracer 5-(3-(4-((1S,5S,6S)-10-(3,5-dichlorophenylsulfonyl)-2-oxo-3-(pyridin-3-ylmethyl)-3,10-diazabicyclo[4.3.1]decan-5-yl)-1H-1,2,3-triazol-1-yl)propylcarbamoyl)-2-(6-(dimethylamino)-3-(dimethyliminio)-3H-xanthen-9-yl)benzoate from recombinant full length C-terminal FLAG-tagged FKBP52 (unknown origin) expressed in Escherichia coli BL21 (DE3) cells incubated for 30 mins by fluorescence polarisation competition binding assay. The method, boiled down:
(§1)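 Competitive FP in 150 mM NaCl, 20 mM HEPES pH 8.0, 0.002% Triton X-100. Ligand 1:1 serially diluted in DMSO and premixed with fluorescent tracer, tracer working solution 11.9 nM (FKBP12.6, 51FK1, 52FK1) or 5.95 nM (FKBP12) before final 10-fold dilution into protein. 30 min at room temperature, read at ex/em 535/590 nm. Weighted SD from at least two independent runs.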

Test [3] in a line: (§2) Selectivity ratio of Kd for displacement of fluorescent tracer 5-(3-(4-((1S,5S,6S)-10-(3,5-dichlorophenylsulfonyl)-2-oxo-3-(pyridin-3-ylmethyl)-3,10-diazabicyclo[4.3.1]decan-5-yl)-1H-1,2,3-triazol-1-yl)propylcarbamoyl)-2-(6-(dimethylamino)-3-(dimethyliminio)-3H-xanthen-9-yl)benzoate from recombinant full length C-terminal FLAG-tagged FKBP52 (unknown origin) to Kd for displacement of fluorescent tracer 5-(3-(4-((1S,5S,6S)-10-(3,5-dichlorophenylsulfonyl)-2-oxo-3-(pyridin-3-ylmethyl)-3,10-diazabicyclo[4.3.1]decan-5-yl)-1H-1,2,3-triazol-1-yl)propylcarbamoyl)-2-(6-(dimethylamino)-3-(dimethyliminio)-3H-xanthen-9-yl)benzoate from recombinant full length C-terminal FLAG-tagged FKBP51 (unknown origin).

Test [4] concerns the target Peptidyl-prolyl cis-trans isomerase FKBP1A (Homo sapiens, UniProt P62942). Nature of the test: Displacement of fluorescent tracer 5-(3-(4-((1S,5S,6S)-10-(3,5-dichlorophenylsulfonyl)-2-oxo-3-(pyridin-3-ylmethyl)-3,10-diazabicyclo[4.3.1]decan-5-yl)-1H-1,2,3-triazol-1-yl)propylcarbamoyl)-2-(6-(dimethylamino)-3-(dimethyliminio)-3H-xanthen-9-yl)benzoate from recombinant full length C-terminal FLAG-tagged FKBP12 (unknown origin) expressed in Escherichia coli BL21 ([…]) cells incubated for 30 mins by fluorescence polarisation competition binding assay. The method, boiled down:
as §1

A short description of test [5]: as §2, with “FJBP12” for “FKBP52 (unknown origin)”.
The target in test [6] is Peptidyl-prolyl cis-trans isomerase FKBP1B (Homo sapiens, UniProt P68106). Nature of the test: Displacement of fluorescent tracer 5-(3-(4-((1S,5S,6S)-10-(3,5-dichlorophenylsulfonyl)-2-oxo-3-(pyridin-3-ylmethyl)-3,10-diazabicyclo[4.3.1]decan-5-yl)-1H-1,2,3-triazol-1-yl)propylcarbamoyl)-2-(6-(dimethylamino)-3-(dimethyliminio)-3H-xanthen-9-yl)benzoate from recombinant full length C-terminal FLAG-tagged FKBP12.6 (unknown origin) expressed in Escherichia coli BL21 (DE3) cells incubated for 30 mins by fluorescence polarisation competition assay. An outline of the steps: as §1

Test [7] is described as follows: as §2, with “FKBP12.6” for “FKBP52”.

The Kd is the equilibrium constant for the complex coming apart.

Peptidyl-prolyl cis-trans isomerase FKBP1B, sequence (P68106 whole entry): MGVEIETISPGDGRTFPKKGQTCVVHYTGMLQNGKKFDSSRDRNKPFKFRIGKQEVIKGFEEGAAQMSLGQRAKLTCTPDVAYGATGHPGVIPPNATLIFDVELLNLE
Peptidyl-prolyl cis-trans isomerase FKBP1A, sequence (P62942 whole entry): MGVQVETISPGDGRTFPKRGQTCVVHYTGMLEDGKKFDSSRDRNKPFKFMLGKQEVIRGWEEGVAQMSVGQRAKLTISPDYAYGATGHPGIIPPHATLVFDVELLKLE

With `COc1ccc(CC[C@H]2OC(=O)[C@@H]3CCCCN3C(=O)[C@@H](C3CCCCC3)c3cc(OC)c(c(OC)c3)OCCCCOc3cccc2c3)cc1OC`, the Kd in test [1] was 89 nM; in test [2] it was more than 10 µM; in test [4], 584 nM; in test [6] it was 383 nM. Further, the figures for the Selectivity ratio in test [3], in test [5] and in test [7] were more than 112, 6.6 and 4.3, respectively.
Consider `COc1ccc(CC[C@H]2OC(=O)[C@@H]3CCCCN3C(=O)[C@@H](C3CCCCC3)c3cc(OC)c(OC)c(c3)OCC/C=C/COc3cccc2c3)cc1OC`, for which the Kd in test [1] was 113 nM; in test [2], more than 10 µM; in test [4], 588 nM; in test [6], 709 nM. The results for the Selectivity ratio in test [3], in test [5] and in test [7] were more than 89, 5.2 and 6.3, respectively.
Turning to `COc1ccc(CC[C@H]2OC(=O)[C@@H]3CCCCN3C(=O)[C@@H](C3CCCCC3)c3cc(OC)c(c(OC)c3)OCCOCCCCOc3cccc2c3)cc1OC`, the Kd was 138 nM in test [1], more than 10 µM in test [2], 1110 nM in test [4] and 429 nM in test [6]. Further, the values for the Selectivity ratio in test [3], in test [5] and in test [7] were more than 72, 8 and 3.1, respectively.
Take `COc1ccc(CC[C@H]2OC(=O)[C@@H]3CCCCN3C(=O)[C@@H](C3CCCCC3)c3cc(OC)c(c(OC)c3)OCCOC/C=C/COc3cccc2c3)cc1OC`: the figures for the Kd in test [2], in test [4] and in test [6] were more than 10 µM, 1010 nM and 715 nM, respectively.
Turning to `COc1ccc(CC[C@H]2OC(=O)[C@@H]3CCCCN3C(=O)[C@@H](C3CCCCC3)c3cc(OC)c(OC)c(c3)OCCOC/C=C/COc3cccc2c3)cc1OC`, the dissociation constant (Kd) is 62 nM in test [1], more than 10 µM in test [2], 192 nM in test [4] and 105 nM in test [6]. Moreover, the Selectivity ratio in test [3] was more than 161; in test [5], 3.1; in test [7] it was 1.7.
Regarding `COc1ccc(CC[C@H]2OC(=O)[C@@H]3CCCCN3C(=O)[C@@H](C3CCCCC3)c3cc(OC)c(c(OC)c3)OCCCOCCCCOc3cccc2c3)cc1OC`, the Kd in test [1] was 75 nM; in test [2], more than 10 µM; in test [4], 484 nM; in test [6] it was 277 nM. Further, the Selectivity ratio in test [3] is more than 133; in test [5], 6.4; in test [7] it was 3.7.
For `COc1ccc(CC[C@H]2OC(=O)[C@@H]3CCCCN3C(=O)[C@@H](C3CCCCC3)c3cc(OC)c(c(OC)c3)OCCCOc3cccc2c3)cc1OC`, the Kd in test [1] was 70 nM; in test [2], more than 10 µM; in test [4], 744 nM; in test [6] it was 446 nM. Moreover, the figures for the Selectivity ratio in test [3], in test [5] and in test [7] were more than 142, 10.6 and 6.3, respectively.
Consider `COc1ccc(CC[C@H]2OC(=O)[C@@H]3CCCCN3C(=O)[C@@H](C3CCCCC3)c3cc(OC)c(c(OC)c3)OCC/C=C\COc3cccc2c3)cc1OC`, for which the Kd in test [1] is 88 nM; in test [2] it was more than 10 µM; in test [4] it was 526 nM; in test [6], 495 nM. Besides, the Selectivity ratio in test [3] was more than 114; in test [5] it was 6; in test [7], 5.6.
For `COc1ccc(CC[C@H]2OC(=O)[C@@H]3CCCCN3C(=O)[C@@H](C3CCCCC3)c3cc(OC)c(c(OC)c3)OCCC(=O)COc3cccc2c3)cc1OC`, the Kd was 11 nM in test [1], 4.67 µM in test [2], 86 nM in test [4] and 38 nM in test [6]. Besides, the Selectivity ratio in test [3] worked out at 425; in test [5], 7.8; in test [7] it was 3.4.
As to `COc1ccc(CC[C@H]2OC(=O)[C@@H]3CCCCN3C(=O)[C@@H](C3CCCCC3)c3cc(OC)c(OC)c(c3)OCCCC(=O)COc3cccc2c3)cc1OC`, the Kd amounted to 28 nM in test [1], 4.1 µM in test [2], 66 nM in test [4] and 43 nM in test [6]. In addition, the Selectivity ratio amounted to 146 in test [3], 2.4 in test [5] and 1.5 in test [7].
Regarding `COc1ccc(CC[C@H]2OC(=O)[C@@H]3CCCCN3C(=O)[C@@H](C3CCCCC3)c3cc(OC)c(c(OC)c3)OCCOc3cccc2c3)cc1OC`, the Kd in test [1] was 68 nM; in test [2] it was more than 10 µM; in test [4], 532 nM; in test [6], 227 nM. Moreover, the Selectivity ratio in test [3] is more than 147; in test [5] it was 7.8; in test [7], 3.3.
For the compound `COc1cccc([C@@H](CCc2ccc(OC)c(OC)c2)OC(=O)[C@@H]2CCCCN2C(=O)[C@H](c2cc(OC)c(OC)c(OC)c2)C2CCCCC2)c1`, the Kd in test [1] is 83 nM; in test [2], more than 10 µM; in test [4], 263 nM; in test [6], 203 nM.
Consider `COc1ccc(CC[C@H]2OC(=O)[C@@H]3CCCCN3C(=O)[C@@H](C3CCCCC3)c3cc(OC)c(c(OC)c3)OCC/C=C/COc3cccc2c3)cc1OC`, for which the Kd is 149 nM in test [1], more than 10 µM in test [2], 1010 nM in test [4] and 1080 nM in test [6]. For the same compound, the Selectivity ratio is more than 67 in test [3], 6.8 in test [5] and 7.2 in test [7].
As for `COc1ccc(CC[C@H]2OC(=O)[C@@H]3CCCCN3C(=O)[C@@H](C3CCCCC3)c3cc(OC)c(c(OC)c3)OC/C=C\COc3cccc2c3)cc1OC`, the Kd in test [1] is 67 nM; in test [2] it was more than 10 µM; in test [4], 815 nM; in test [6], 658 nM. The values for the Selectivity ratio in test [3], in test [5] and in test [7] were more than 149, 12.2 and 9.8, respectively.
For `COc1ccc(CC[C@H]2OC(=O)[C@@H]3CCCCN3C(=O)[C@@H](C3CCCCC3)c3cc(OC)c(c(OC)c3)OCCOC/C=C\COc3cccc2c3)cc1OC`, the values for the Kd in test [2], in test [4] and in test [6] were more than 10 µM, 798 nM and 344 nM, respectively.

The record behind these values is ChEMBL document CHEMBL4834405, “Structure-Based Design of High-Affinity Macrocyclic FKBP51 Inhibitors” (J Med Chem, 2021).
